Test results published in ChEMBL document CHEMBL1641412, “Synthesis and 11β hydroxysteroid dehydrogenase 1 inhibition of thiazolidine derivatives with an adamantyl group” (Bioorg Med Chem Lett, 2011).
Values belong to the compound of their own block, whether it stands above or below them.

How the values were obtained:
[1] = Metabolic stability in human liver microsomes after 30 mins; format: ADME, Microsome; conditions: read-out: Stability
[2] = target: T1, 11-beta-hydroxysteroid dehydrogenase type 2 (Homo sapiens) (UniProt P80365); assay: Inhibition of human 11beta-HSD2 expressed in HEK293 cells at 10 uM after 24 hrs by HTRF cortisol assay; format: cell-based
T1 sequence (whole entry): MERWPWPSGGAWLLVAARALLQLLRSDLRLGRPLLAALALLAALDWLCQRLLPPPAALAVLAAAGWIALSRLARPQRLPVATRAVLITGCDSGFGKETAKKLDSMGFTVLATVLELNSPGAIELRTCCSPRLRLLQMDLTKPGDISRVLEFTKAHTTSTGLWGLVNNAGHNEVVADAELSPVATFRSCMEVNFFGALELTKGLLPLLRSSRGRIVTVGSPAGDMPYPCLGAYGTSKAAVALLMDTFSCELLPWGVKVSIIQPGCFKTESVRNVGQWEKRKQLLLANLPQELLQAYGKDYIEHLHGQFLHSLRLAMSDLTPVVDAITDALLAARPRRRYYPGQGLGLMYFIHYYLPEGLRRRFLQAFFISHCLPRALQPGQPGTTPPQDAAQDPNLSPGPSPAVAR

[3] = target: 11-beta-hydroxysteroid dehydrogenase 1 (Homo sapiens, UniProt P28845); assay: Inhibition of human 11beta-HSD1 expressed in CHO cells after 3 hrs by HTRF cortisol assay; format: cell-based
[4] = target: 11-beta-hydroxysteroid dehydrogenase 1 (Mus musculus, UniProt P50172); assay: Inhibition of mouse 11beta-HSD1 expressed in CHO cells after 3 hrs by HTRF cortisol assay; format: cell-based
CYP3A4 = CYP3A4 (Homo sapiens, UniProt P08684); assay: Inhibition of CYP3A4 at 10 uM; format: ADME
[5] = Cmax in po dosed rat; format: ADME, organism-based; parameters: route oral; conditions: in vivo
CYP1A2 = target: T2, CYP1A2 (Homo sapiens, UniProt P05177); assay: Inhibition of CYP1A2 at 10 uM; format: ADME
T2 sequence (P05177 whole entry): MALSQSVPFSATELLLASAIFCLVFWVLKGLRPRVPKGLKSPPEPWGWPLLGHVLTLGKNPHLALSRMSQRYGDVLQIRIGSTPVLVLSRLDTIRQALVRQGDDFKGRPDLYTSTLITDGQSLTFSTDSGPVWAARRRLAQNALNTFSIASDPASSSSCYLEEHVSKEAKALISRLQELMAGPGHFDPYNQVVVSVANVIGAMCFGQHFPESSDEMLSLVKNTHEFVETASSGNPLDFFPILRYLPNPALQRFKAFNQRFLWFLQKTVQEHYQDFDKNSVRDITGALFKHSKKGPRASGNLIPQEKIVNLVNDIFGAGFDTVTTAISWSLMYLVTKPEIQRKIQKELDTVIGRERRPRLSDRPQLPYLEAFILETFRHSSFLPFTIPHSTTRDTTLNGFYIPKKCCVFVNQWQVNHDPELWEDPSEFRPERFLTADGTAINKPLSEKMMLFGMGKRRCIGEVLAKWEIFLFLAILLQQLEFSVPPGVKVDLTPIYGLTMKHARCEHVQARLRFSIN

CYP2C19 = CYP2C19 (Homo sapiens, UniProt P33261); assay: Inhibition of CYP2C19 at 10 uM; format: ADME
[6] = Clearance in po dosed rat; format: ADME, organism-based; conditions: in vivo
Mus musculus [7] = assay: In vivo inhibition of 11beta-HSD1 in C57/BL6 mouse lnguinal fat pad assessed as cortisol product at 40 mg/kg, po after 2 hrs by ELISA; format: functional; conditions: C57Bl/6, Fat pad
CYP2D6 = CYP2D6 (Homo sapiens, UniProt P10635); assay: Inhibition of CYP2D6 at 10 uM; format: ADME
Mus musculus [8] = assay: In vivo inhibition of 11beta-HSD1 in C57Bl/6 mouse liver assessed as cortisol product at 40 mg/kg, po after 2 hrs by ELISA; format: functional; conditions: C57Bl/6, 2 h
[9] = Oral bioavailability in po dosed rat; format: ADME, organism-based; conditions: in vivo
[10] = AUC (0 to 8 hrs) in po dosed rat; format: ADME, organism-based; parameters: time < 8 hr, route oral; conditions: plasma
Summary of the method: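 Rats dosed orally; plasma exposure expressed as AUC over 0–8 h.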

Mus musculus [11] = assay: Antidiabetic activity in KKAy mouse assessed as reduction of non-fasting plasma glucose level at 100 mg/kg, po qd for 18 days relative to control; format: functional; parameters: scale not given: the % may be the effect or the level left
Summary of the method: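 KKAy mice dosed orally at 100 mg/kg for 18 days alongside vehicle-treated controls; non-fasting blood glucose measured after 18 days; n = 7 mice/group, means ± SEM.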

Mus musculus [12] = assay: Antidiabetic activity in KKAy mouse assessed as reduction of AUC of plasma glucose level at 100 mg/kg, po qd for 18 days by oral glucose tolerance test relative to control; format: functional; parameters: scale not given: the % may be the effect or the level left
Cynomolgus monkey [13] = assay: In vivo inhibition of 11beta-HSD1 in cynomolgus monkey lnguinal fat pad assessed as cortisol product at 20 mg/kg, po after 2 hrs by ELISA; format: functional; conditions: Macaca fascicularis
[14] = target: Voltage-gated inwardly rectifying potassium channel KCNH2 (Homo sapiens, UniProt Q12809); assay: Binding affinity to human ERG
Cynomolgus monkey [15] = assay: In vivo inhibition of 11beta-HSD1 in cynomolgus monkey liver assessed as cortisol product at 20 mg/kg, po after 2 hrs by ELISA; format: functional; conditions: Macaca fascicularis

Sequence of 11-beta-hydroxysteroid dehydrogenase 1 (Mus musculus, UniProt P50172) (P50172 whole entry): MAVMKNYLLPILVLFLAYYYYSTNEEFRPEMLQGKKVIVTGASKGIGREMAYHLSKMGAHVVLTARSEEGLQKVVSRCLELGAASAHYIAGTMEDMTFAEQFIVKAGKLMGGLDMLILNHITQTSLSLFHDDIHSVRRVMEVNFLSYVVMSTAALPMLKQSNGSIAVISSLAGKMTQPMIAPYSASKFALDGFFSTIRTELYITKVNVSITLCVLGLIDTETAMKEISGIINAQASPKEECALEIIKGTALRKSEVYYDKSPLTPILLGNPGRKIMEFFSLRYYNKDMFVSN
Sequence of 11-beta-hydroxysteroid dehydrogenase 1 (Homo sapiens, UniProt P28845) (P28845 whole entry): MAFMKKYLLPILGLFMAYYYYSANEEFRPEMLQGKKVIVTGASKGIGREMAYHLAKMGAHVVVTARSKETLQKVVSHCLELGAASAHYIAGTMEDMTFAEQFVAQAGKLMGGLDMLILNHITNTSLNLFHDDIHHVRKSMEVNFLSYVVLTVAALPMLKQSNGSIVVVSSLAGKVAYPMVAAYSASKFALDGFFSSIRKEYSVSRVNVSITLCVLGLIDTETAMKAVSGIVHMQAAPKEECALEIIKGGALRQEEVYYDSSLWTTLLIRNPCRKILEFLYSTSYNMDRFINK
Sequence of CYP2D6 (P10635 whole entry): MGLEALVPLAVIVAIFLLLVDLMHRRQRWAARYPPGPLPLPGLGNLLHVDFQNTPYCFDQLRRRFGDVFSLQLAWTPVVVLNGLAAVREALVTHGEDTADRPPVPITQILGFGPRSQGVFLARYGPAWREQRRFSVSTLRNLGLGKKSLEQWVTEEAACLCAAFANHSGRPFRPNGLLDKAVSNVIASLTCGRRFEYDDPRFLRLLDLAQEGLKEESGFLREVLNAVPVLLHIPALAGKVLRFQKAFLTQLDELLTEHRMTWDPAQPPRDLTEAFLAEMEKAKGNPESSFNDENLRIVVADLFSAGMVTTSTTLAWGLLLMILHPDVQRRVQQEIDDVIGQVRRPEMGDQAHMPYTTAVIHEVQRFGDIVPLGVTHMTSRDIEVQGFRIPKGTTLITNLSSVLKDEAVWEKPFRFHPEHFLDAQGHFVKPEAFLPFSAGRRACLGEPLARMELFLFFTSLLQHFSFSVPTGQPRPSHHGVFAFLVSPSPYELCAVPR
Sequence of CYP3A4 (P08684 whole entry): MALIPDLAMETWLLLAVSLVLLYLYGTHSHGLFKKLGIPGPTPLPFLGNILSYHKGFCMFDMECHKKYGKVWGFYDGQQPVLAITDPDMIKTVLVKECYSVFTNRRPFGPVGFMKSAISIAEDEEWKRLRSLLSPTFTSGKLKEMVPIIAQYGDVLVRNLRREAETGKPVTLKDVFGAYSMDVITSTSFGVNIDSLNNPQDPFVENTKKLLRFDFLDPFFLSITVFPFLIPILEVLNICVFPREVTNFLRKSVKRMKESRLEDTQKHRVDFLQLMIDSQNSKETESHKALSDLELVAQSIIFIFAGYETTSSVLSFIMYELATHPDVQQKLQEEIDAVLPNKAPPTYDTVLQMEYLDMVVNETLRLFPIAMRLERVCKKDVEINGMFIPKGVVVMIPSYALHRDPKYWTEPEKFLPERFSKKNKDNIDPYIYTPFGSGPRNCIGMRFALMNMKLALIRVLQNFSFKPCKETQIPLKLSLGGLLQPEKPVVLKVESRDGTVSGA
Sequence of CYP2C19 (P33261 whole entry): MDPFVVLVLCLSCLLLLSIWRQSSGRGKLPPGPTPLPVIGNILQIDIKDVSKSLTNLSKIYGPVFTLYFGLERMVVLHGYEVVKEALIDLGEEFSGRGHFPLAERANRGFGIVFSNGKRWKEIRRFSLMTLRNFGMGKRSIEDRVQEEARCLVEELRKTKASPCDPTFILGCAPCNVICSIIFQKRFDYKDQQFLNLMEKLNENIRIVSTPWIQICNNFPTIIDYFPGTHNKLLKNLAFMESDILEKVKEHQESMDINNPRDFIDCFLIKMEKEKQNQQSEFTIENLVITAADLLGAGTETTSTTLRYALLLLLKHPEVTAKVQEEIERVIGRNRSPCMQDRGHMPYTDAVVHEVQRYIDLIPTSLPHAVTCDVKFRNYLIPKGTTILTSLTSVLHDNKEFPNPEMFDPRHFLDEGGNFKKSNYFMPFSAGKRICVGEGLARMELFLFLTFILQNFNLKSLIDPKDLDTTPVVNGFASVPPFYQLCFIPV
Sequence of Voltage-gated inwardly rectifying potassium channel KCNH2 (Q12809 whole entry): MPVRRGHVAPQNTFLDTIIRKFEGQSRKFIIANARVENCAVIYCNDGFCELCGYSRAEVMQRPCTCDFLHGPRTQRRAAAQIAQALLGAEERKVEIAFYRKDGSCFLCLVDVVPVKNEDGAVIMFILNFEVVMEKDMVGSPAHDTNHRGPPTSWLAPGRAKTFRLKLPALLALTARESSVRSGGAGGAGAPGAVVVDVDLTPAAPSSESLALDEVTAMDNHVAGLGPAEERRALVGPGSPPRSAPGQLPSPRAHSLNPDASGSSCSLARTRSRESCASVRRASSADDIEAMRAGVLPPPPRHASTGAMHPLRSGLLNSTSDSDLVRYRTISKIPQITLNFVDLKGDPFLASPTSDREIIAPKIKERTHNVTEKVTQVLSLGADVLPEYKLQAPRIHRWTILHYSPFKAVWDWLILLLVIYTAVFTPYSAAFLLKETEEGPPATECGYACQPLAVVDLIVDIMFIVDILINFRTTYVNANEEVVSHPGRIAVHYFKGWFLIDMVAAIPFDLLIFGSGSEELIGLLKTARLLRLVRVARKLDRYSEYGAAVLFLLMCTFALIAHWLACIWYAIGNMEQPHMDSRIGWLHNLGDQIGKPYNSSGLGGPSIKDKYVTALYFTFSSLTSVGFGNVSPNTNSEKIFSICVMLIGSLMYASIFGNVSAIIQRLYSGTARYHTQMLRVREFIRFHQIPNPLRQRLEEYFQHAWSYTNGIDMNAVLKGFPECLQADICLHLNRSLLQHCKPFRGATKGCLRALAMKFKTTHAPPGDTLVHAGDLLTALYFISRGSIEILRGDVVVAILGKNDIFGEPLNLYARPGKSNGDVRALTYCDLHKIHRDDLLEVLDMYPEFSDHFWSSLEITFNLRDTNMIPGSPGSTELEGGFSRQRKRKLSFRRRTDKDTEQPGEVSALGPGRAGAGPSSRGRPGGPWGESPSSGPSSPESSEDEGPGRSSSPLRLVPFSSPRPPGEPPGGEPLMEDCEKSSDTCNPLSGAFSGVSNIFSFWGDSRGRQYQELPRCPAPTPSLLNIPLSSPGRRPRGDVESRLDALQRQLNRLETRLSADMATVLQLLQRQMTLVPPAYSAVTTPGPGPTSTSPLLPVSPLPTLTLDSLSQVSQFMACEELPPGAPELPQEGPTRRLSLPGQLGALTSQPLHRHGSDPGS

remaining at 0.5 h [1]: 43%
inhibition [2]: 47%
IC50 [3]: 5 nM
Compound: NC(=O)C12CC3CC(C1)C(NC(=O)C1SCCN1S(=O)(=O)c1ccc(Cl)c(Cl)c1)C(C3)C2 (stereo unspecified)

IC50 [4]: 842 nM
Compound: NC(=O)C12CC3CC(C1)C(NC(=O)C1SCCN1S(=O)(=O)c1ccccc1)C(C3)C2 (stereo unspecified)

inhibition at 10 µM (CYP3A4): 24%
remaining at 0.5 h [1]: 53%
Cmax [5]: 650 ng/mL
inhibition at 10 µM (CYP1A2): 0%
inhibition at 10 µM (CYP2C19): 21%
IC50 [4]: 57 nM
CL/F [6]: 43.3 mL/min/kg
inhibition [2]: 0%
IC50 [3]: 8 nM
inhibition at 10 µM (CYP2D6): 0%
bioavailability [9]: 16%
Compound: Cc1ccc(S(=O)(=O)N2CCSC2C(=O)NC2C3CC4CC2CC(C(N)=O)(C4)C3)cc1 (stereo unspecified)
inhibition in vivo at 40 mg/kg (Mus musculus [7]): 51%
inhibition in vivo at 40 mg/kg (Mus musculus [8]): 51%

IC50 [4]: 171 nM
Compound: COc1ccc(S(=O)(=O)N2CCSC2C(=O)NC2C3CC4CC2CC(C(N)=O)(C4)C3)cc1 (stereo unspecified)

IC50 [4]: 76 nM
Compound: NC(=O)C12CC3CC(C1)C(NC(=O)C1SCCN1S(=O)(=O)c1cccc(F)c1)C(C3)C2 (stereo unspecified)

IC50 [4]: 27 nM
Compound: NC(=O)C12CC3CC(C1)C(NC(=O)C1SCCN1S(=O)(=O)c1ccc(F)cc1)C(C3)C2 (stereo unspecified)

IC50 [3]: 4 nM
Compound: NC(=O)C12CC3CC(C1)C(NC(=O)C1SCCN1S(=O)(=O)c1ccccc1F)C(C3)C2 (mixture of isomers)

inhibition at 10 µM (CYP3A4): 21%
remaining at 0.5 h [1]: 77%
AUC(0-t) at 8 h [10]: 1110 ng·h/mL
inhibition at 10 µM (CYP1A2): 0%
inhibition at 10 µM (CYP2C19): 25%
IC50 [4]: 3 nM
CL/F [6]: 48.3 mL/min/kg
IC50 [3]: 3 nM
inhibition at 10 µM (CYP2D6): 0%
bioavailability [9]: 32%
Compound: NC(=O)C12CC3CC(C1)C(NC(=O)C1SCCN1S(=O)(=O)c1ccccc1F)C(C3)C2 (stereo in doubt; 8g (E)) [listing 1 of 2 here]
Activity (Mus musculus [11]): 28.2%
Activity (Mus musculus [12]): 18.1%
inhibition in vivo at 20 mg/kg (Cynomolgus monkey [13]): 62%
Activity [14]: > 100 µM
inhibition in vivo at 40 mg/kg (Mus musculus [7]): 67%
inhibition in vivo at 40 mg/kg (Mus musculus [8]): 65%
inhibition in vivo at 20 mg/kg (Cynomolgus monkey [15]): 57%

inhibition [2]: 0%
Compound: NC(=O)C12CC3CC(C1)C(NC(=O)C1SCCN1S(=O)(=O)c1ccccc1F)C(C3)C2 (stereo in doubt; 8g (E)) [listing 2 of 2 here]

IC50 [3]: 2 nM
Compound: NC(=O)C12CC3CC(C1)C(NC(=O)[C@H]1SCCN1S(=O)(=O)c1ccccc1F)C(C3)C2 (stereo in doubt; 8g (R) (E))

IC50 [3]: 1340 nM
Compound: NC(=O)C12CC3CC(C1)C(NC(=O)[C@H]1SCCN1S(=O)(=O)c1ccccc1F)C(C3)C2 (stereo in doubt; 8g (R) (Z))

IC50 [3]: 12 nM
Compound: NC(=O)C12CC3CC(C1)C(NC(=O)[C@@H]1SCCN1S(=O)(=O)c1ccccc1F)C(C3)C2 (stereo in doubt; 8g (S) (E))

IC50 [3]: 38700 nM
Compound: NC(=O)C12CC3CC(C1)C(NC(=O)[C@@H]1SCCN1S(=O)(=O)c1ccccc1F)C(C3)C2 (stereo in doubt; 8g (S) (Z))

IC50 [3]: 7950 nM
Compound: NC(=O)C12CC3CC(C1)C(NC(=O)C1SCCN1S(=O)(=O)c1ccccc1F)C(C3)C2 (stereo in doubt; 8g (Z))

IC50 [4]: 4 nM
IC50 [3]: 4 nM
Compound: NC(=O)C12CC3CC(C1)C(NC(=O)C1SCCN1S(=O)(=O)c1ccccc1F)C(C3)C2 (stereo in doubt; 8g)
